Key:
D(2) dopamine receptor = D(2) dopamine receptor (Homo sapiens, UniProt P14416); assay: Displacement of [3H]-raclopride from human D2L receptor expressed in HEK293 cell membranes after 1 hr by Microbeta scintillation counting method
[1] = molecular target: T1, 5-hydroxytryptamine receptor 1A (Homo sapiens, UniProt P08908); assay: Displacement of [3H]-8-OH-DPAT from human 5HT1AR expressed in HEK293 cell membranes after 1 hr by Microbeta scintillation counting method
T1 sequence (P08908 whole entry): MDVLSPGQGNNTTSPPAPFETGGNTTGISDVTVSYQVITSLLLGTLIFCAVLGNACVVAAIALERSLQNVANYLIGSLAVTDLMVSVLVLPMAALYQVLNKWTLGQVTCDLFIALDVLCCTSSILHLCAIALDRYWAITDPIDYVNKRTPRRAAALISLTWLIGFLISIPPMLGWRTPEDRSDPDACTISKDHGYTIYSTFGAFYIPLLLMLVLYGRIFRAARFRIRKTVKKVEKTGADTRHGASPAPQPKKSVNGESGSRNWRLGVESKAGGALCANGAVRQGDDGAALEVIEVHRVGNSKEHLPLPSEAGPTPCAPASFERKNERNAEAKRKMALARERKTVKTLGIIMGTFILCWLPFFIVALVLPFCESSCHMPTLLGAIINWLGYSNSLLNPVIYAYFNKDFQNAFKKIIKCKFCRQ

[2] = molecular target: 5-hydroxytryptamine receptor 7 (Homo sapiens, UniProt P34969); assay: Displacement of [3H]-5-CT from human 5HT7BR expressed in HEK293 cell membranes after 1 hr by Microbeta scintillation counting method
Chain of 5-hydroxytryptamine receptor 7 (P34969 whole entry): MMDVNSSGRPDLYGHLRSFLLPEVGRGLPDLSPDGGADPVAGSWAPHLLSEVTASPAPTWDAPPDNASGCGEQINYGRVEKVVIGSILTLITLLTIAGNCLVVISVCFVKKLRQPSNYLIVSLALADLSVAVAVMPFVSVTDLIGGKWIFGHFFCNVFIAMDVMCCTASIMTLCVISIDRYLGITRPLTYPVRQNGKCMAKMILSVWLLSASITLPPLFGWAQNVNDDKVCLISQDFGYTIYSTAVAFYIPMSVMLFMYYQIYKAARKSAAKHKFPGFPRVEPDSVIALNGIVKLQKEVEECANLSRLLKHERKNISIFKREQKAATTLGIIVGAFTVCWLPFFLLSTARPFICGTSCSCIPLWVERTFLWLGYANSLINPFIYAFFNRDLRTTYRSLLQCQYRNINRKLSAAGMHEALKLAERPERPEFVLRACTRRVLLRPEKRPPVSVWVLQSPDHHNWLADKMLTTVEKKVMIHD

[3] = molecular target: T2, Adrenergic receptor alpha-1 (Rattus norvegicus, UniProt P15823+P23944+P43140); assay: Displacement of [3H]-prazosin from alpha1-adrenergic receptor in rat brain cortex after 30 mins by Microbeta scintillation counting method
T2 sequence (P15823 whole entry): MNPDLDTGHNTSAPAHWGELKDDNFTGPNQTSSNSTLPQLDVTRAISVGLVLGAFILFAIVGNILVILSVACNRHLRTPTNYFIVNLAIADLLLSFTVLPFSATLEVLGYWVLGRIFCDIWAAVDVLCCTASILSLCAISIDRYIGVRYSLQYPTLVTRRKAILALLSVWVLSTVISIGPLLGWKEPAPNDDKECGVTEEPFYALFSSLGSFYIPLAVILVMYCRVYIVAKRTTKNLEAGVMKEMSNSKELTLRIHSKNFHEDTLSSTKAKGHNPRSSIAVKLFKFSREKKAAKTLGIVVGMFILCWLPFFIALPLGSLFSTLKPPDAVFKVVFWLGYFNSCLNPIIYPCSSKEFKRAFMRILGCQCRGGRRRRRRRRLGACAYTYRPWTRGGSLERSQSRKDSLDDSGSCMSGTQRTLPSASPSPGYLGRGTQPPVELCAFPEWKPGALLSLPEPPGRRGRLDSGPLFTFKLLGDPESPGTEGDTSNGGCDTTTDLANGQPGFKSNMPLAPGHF
T2 sequence (P23944 whole entry): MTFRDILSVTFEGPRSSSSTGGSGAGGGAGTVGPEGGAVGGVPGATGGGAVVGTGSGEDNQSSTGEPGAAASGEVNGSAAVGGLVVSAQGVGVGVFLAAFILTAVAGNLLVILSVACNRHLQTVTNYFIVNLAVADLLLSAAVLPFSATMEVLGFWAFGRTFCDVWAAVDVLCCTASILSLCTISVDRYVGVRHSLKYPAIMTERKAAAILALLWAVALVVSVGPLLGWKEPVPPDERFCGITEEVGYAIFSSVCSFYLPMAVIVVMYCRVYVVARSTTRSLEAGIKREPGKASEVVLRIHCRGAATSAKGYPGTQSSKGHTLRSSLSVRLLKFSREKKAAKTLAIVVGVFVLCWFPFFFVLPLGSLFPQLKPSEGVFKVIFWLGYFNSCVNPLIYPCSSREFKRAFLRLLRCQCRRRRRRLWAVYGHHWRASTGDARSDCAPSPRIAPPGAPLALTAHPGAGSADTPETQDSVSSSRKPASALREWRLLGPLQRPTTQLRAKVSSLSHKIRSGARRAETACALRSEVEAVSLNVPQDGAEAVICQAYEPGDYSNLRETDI
T2 sequence (P43140 whole entry): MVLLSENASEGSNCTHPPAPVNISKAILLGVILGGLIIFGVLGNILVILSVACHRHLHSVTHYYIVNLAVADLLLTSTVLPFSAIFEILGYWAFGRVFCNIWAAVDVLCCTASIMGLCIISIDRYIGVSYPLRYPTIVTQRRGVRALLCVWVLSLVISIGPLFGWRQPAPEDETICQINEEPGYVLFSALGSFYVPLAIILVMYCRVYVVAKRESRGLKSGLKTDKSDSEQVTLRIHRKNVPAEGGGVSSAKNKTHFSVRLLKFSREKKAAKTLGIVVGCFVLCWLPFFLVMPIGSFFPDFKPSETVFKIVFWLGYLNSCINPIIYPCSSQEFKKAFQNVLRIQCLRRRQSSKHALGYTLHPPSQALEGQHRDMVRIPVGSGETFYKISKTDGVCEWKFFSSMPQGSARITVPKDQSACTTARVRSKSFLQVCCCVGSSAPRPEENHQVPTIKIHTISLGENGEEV

[4] = molecular target: T3, Adrenergic receptor alpha-2 (Rattus norvegicus, UniProt P22086+P19328+P22909); assay: Displacement of [3H]-clonidine from alpha2-adrenergic receptor in rat brain cortex after 30 mins by Microbeta scintillation counting method
T3 sequence (P22086 whole entry): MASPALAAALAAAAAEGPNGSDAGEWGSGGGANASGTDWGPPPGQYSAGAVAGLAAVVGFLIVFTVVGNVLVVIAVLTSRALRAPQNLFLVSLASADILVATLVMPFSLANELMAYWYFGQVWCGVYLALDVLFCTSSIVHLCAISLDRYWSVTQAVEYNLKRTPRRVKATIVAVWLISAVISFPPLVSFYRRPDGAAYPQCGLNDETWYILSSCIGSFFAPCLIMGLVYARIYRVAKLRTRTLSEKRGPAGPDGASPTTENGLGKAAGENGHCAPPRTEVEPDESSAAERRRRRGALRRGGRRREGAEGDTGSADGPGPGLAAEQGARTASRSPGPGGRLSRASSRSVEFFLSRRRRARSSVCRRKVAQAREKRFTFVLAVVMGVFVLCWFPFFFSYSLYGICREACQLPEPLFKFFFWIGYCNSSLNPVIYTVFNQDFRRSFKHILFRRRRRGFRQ
T3 sequence (P19328 whole entry): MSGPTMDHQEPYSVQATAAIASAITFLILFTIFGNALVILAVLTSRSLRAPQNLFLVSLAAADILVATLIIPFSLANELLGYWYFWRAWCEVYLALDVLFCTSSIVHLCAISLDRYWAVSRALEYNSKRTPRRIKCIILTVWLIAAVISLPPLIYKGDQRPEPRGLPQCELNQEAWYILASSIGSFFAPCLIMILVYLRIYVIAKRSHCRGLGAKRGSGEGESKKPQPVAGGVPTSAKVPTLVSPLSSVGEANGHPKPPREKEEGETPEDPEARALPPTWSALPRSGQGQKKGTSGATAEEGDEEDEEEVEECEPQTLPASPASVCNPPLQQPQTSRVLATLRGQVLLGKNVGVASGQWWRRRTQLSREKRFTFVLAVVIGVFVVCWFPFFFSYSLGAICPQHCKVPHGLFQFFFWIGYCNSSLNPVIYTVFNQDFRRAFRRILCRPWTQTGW
T3 sequence (P22909 whole entry): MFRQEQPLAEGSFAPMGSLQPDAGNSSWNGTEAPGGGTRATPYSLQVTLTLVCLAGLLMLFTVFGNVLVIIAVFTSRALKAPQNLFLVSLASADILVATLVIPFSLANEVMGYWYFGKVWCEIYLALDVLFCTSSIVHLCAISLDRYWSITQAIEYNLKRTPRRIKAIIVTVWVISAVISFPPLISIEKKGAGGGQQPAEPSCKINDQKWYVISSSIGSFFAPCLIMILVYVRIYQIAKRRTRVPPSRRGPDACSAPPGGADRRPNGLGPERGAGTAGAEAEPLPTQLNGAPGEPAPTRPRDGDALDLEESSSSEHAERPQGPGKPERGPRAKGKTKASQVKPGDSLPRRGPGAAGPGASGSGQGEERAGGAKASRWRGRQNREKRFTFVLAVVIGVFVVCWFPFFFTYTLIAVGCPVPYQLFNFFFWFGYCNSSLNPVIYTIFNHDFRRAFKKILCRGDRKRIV

[5] = molecular target: Beta-1 adrenergic receptor (Rattus norvegicus, UniProt P18090); assay: Displacement of [3H]-CGP-12177 from beta1-adrenergic receptor in rat brain cortex after 1 hr by Microbeta scintillation counting method
Chain of Beta-1 adrenergic receptor (P18090 whole entry): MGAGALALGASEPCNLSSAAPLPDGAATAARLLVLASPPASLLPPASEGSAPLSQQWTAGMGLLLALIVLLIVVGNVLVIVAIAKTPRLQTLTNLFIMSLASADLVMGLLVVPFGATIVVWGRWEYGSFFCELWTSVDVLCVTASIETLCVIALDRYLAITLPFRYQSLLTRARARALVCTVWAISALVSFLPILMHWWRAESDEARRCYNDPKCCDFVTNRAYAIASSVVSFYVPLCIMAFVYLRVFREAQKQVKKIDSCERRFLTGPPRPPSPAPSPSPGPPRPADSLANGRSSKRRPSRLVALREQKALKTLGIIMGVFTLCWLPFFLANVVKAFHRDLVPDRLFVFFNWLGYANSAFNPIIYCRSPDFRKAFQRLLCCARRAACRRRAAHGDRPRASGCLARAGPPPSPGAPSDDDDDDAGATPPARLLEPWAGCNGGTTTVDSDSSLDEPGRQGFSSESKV

Mus musculus [6] = assay: Antidepressant like activity in Swiss albino mouse assessed as immobility time at 5 mg/kg, ip administered 60 mins prior to test and measured last 4 mins of 6 mins test by forced swimming test (reference value: 159.78 to 183.56 secs); assay type: functional
Mus musculus [7] = assay: Antidepressant like activity in Swiss albino mouse assessed as immobility time at 10 mg/kg, ip administered 60 mins prior to test and measured last 4 mins of 6 mins test by forced swimming test (reference value: 159.78 to 183.56 secs); assay type: functional
Mus musculus [8] = assay: Antidepressant like activity in Swiss albino mouse assessed as immobility time at 20 mg/kg, ip administered 60 mins prior to test and measured last 4 mins of 6 mins test by forced swimming test (reference value: 159.78 to 183.56 secs); assay type: functional
Mus musculus [9] = assay: Anxiolytic-like activity in Swiss albino mouse assessed as number of punished crossings at 10 mg/kg, ip administered 60 mins prior to test and measured post 3 secs of electric shock by four-plate test (reference value: 3.8 to 4 /min); assay type: functional
Mus musculus [10] = assay: Anxiolytic-like activity in Swiss albino mouse assessed as number of punished crossings at 20 mg/kg, ip administered 60 mins prior to test and measured post 3 secs of electric shock by four-plate test (reference value: 3.8 to 4 /min); assay type: functional
Mus musculus [11] = assay: Anxiolytic-like activity in Swiss albino mouse assessed as number of punished crossings at 40 mg/kg, ip administered 60 mins prior to test and measured post 3 secs of electric shock by four-plate test (reference value: 3.8 to 4 /min); assay type: functional
Mus musculus [12] = assay: Antidepressant like activity in Swiss albino mouse assessed as decrease in immobility time at 20 mg/kg, ip administered 60 mins prior to test and measured last 4 mins of 6 mins test by forced swimming test relative to control; assay type: functional; design: scale not given: the % may be the effect or the level left
Mus musculus [13] = assay: Effect on spontaneous locomotor activity in Swiss albino mouse at 20 mg/kg, ip administered 60 mins prior to test and measured for 3 to 6 mins; assay type: ADME, organism-based; details: in vivo
Method in brief: (§1)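 Male Swiss Albino mice given compound or vehicle (1% Tween 80, 10 ml/kg) i.p. 60 min before test. Each mouse placed alone in a cage for 30 min habituation. Ambulation (photobeam channel crossings) then recorded over a 3–6 min session. Means ± SEM.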

Homo sapiens = species: Homo sapiens; assay: Selectivity ratio of Ki for human D2L receptor expressed in HEK293 cell membranes to Ki for human 5HT7BR expressed in HEK293 cell membranes; assay type: cell-based
Method in brief: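 Membranes from HEK293 cells stably expressing human 5-HT1A, 5-HT7b or D2L receptors. Buffers all 50 mM Tris HCl with 4 mM MgCl2 and 0.1% ascorbate. 5-HT1A: 0.1 mM EDTA, 10 µM pargyline, 2.5 nM [3H]-8-OH-DPAT, room temperature. 5-HT7b: 10 µM pargyline, 0.8 nM [3H]-5-CT, 37°C. D2L: EDTA, NaCl, KCl, CaCl2, 2.5 nM [3H]-raclopride, 37°C. Incubation 1 h; nonspecific binding 10 µM 5-HT (haloperidol for D2L). Seven concentrations (10^-10–10^-4 M) in triplicate; filtration; Ki by Cheng-Prusoff; at least two experiments.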

Mus musculus [14] = assay: Anxiolytic-like activity in Swiss albino mouse assessed as number of punished crossings at 5 mg/kg, ip administered 60 mins prior to test and measured post 3 secs of electric shock by four-plate test (reference value: 3.8 to 4 /min); assay type: functional
Mus musculus [15] = assay: Effect on spontaneous locomotor activity in Swiss albino mouse at 10 mg/kg, ip administered 60 mins prior to test and measured for 3 to 6 mins; assay type: ADME, organism-based; details: in vivo; method in brief: as §1

Chain of D(2) dopamine receptor (P14416 whole entry): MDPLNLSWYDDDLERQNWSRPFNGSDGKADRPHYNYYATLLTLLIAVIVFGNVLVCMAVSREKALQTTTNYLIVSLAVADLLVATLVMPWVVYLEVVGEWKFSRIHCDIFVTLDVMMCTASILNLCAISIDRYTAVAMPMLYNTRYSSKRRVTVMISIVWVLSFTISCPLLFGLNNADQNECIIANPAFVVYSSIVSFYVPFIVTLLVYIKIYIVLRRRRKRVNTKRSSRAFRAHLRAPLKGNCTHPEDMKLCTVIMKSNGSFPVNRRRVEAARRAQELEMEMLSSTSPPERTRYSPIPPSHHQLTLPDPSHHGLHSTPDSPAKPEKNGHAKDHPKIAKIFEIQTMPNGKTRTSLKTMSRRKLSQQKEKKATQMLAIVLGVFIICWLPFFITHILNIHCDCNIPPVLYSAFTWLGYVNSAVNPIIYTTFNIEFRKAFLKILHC

| Compound | Ki (D(2) dopamine receptor) [nM] | Ki [1] [nM] | Ki [2] [nM] | Ki [3] [nM] | Ki [4] [nM] | Ki [5] [nM] | other results |
| --- | --- | --- | --- | --- | --- | --- | --- |
| COc1ccccc1N1CCN(CC(O)CN2C(=O)NC(C)(c3ccc(Cl)cc3)C2=O)CC1.Cl (racemic) | 366 | 109 | 20 | 268 | > 10000 | – | – |
| CC1(c2ccccc2)NC(=O)N(CC(O)CN2CCN(c3ccccc3C#N)CC2)C1=O.Cl (racemic) | 1690 | 585 | 12 | 278 | – | > 10000 | Time (Mus musculus [6]): 141.22 s; Time (Mus musculus [7]): 134.57 s; Time (Mus musculus [8]): 34.44 s; Activity (Mus musculus [9]): 3.3 min⁻¹; Activity (Mus musculus [10]): 4.9 min⁻¹; Activity (Mus musculus [11]): 5.2 min⁻¹; Activity (Mus musculus [12]): 80%; Activity (Mus musculus [13]): Non-Toxic; Ratio Ki (Homo sapiens): 140 to 190 |
| N#Cc1ccccc1N1CCN(CC(O)CN2C(=O)NC(c3ccccc3)(c3ccccc3)C2=O)CC1 (racemic) | 534 | 341 | 1200 | – | – | – | – |
| CC1(c2ccc(Cl)cc2)NC(=O)N(CC(O)CN2CCN(C(c3ccccc3)c3ccccc3)CC2)C1=O.Cl (racemic) | 601 | 99 | 8 | 530 | > 10000 | – | – |
| COc1ccccc1N1CCN(CC(O)CN2C(=O)NC(C)(c3ccccc3)C2=O)CC1.Cl (racemic) | 1030 | 421 | 10 | 308 | – | > 10000 | Time (Mus musculus [6]): 182.89 s; Time (Mus musculus [7]): 121.38 s; Time (Mus musculus [8]): 66.11 s; Activity (Mus musculus [14]): 3 min⁻¹; Activity (Mus musculus [9]): 4.7 min⁻¹; Activity (Mus musculus [10]): 4.3 min⁻¹; Activity (Mus musculus [15]): Non-Toxic; Activity (Mus musculus [13]): Non-Toxic |
| COc1ccccc1N1CCN(CC(O)CN2C(=O)NC(c3ccccc3)(c3ccccc3)C2=O)CC1 (racemic) | 497 | 197 | 566 | – | – | – | – |
| COc1ccc(C2(C)NC(=O)N(CC(O)CN3CCN(c4ccccc4C#N)CC3)C2=O)cc1 (racemic) | – | 219 | – | – | – | – | – |
| COc1ccccc1N1CCN(CC(O)CN2C(=O)NC(C)(c3ccc(C)cc3)C2=O)CC1 (racemic) | 876 | 184 | 50 | – | – | – | – |
| CCOc1ccccc1N1CCN(CC(O)CN2C(=O)NC(C)(c3ccccc3)C2=O)CC1.Cl (racemic) | 303 | 190 | 6 | 500 | > 5000 | > 10000 | – |

From ChEMBL document CHEMBL4145534, “Computer-aided insights into receptor-ligand interaction for novel 5-arylhydantoin derivatives as serotonin 5-HT7 receptor agents with antidepressant activity” (Eur J Med Chem, 2018)
